ChEMBL document CHEMBL4665692, “Synthesis and Antimicrobial Activity of Burkholderia-Related 4-Hydroxy-3-methyl-2-alkenylquinolines (HMAQs) and Their N-Oxide Counterparts” (2020)
≈ marks a conversion by molar mass, not a printed value. Calls of active or inactive are those of the source. The rule behind the calls is not given here.

Assays:
Cryptococcus neoformans = test: Antifungal activity against Cryptococcus neoformans after 48 hrs by CLSI protocol based broth microdilution assay; format: functional
Fusarium oxysporum = test: Antifungal activity against Fusarium oxysporum after 48 hrs by CLSI protocol based broth microdilution assay; format: functional
Procedure, shortened: (§1)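 Molds (A. niger, F. oxyporum, F. solani, Mucorales TM29) were grown 4 days at 25 °C on PDA, and spores were harvested in sterile water and counted by hemacytometer. Spores (2 × 10⁴ mL⁻¹) went into L-glutamine RPMI 1640, MOPS-buffered to pH 7.0, with serially diluted compound (top 100 μM). Incubated 2 days at room temperature; OD600 read; MIC.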

Pseudomonas fluorescens = test: Antibacterial activity against Pseudomonas fluorescens after 48 hrs by CLSI protocol based broth microdilution assay; format: functional
Procedure, shortened: (§2)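 Strains (B. subtilis PY79, P. peoriae LMG1611, S. aureus Newman, S. agalactiae ATCC27956, E. coli ATCC25922, P. aeruginosa PA14, P. fluorescens LMG1794, X. campestris Xg, A. pleuropneumoniae) were grown overnight in TSB at 30 °C with shaking, then suspended in Mueller-Hinton broth, final OD600 0.01. Twofold-series compound, 100 to 0.78 μM, from 20 mM DMSO stock. Incubated 48 h, 30 °C, 250 rpm; OD600 read; MIC.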

Streptococcus agalactiae = test: Antibacterial activity against Streptococcus agalactiae after 48 hrs by CLSI protocol based broth microdilution assay; format: functional; procedure, shortened: as §2
[1] = Antibacterial activity against Paenibacillus peoriae after 48 hrs by CLSI protocol based broth microdilution assay; format: functional; procedure, shortened: as §2
Pseudomonas aeruginosa = test: Antibacterial activity against Pseudomonas aeruginosa after 48 hrs by CLSI protocol based broth microdilution assay; format: functional; procedure, shortened: as §2
Staphylococcus aureus = test: Antibacterial activity against Staphylococcus aureus after 48 hrs by CLSI protocol based broth microdilution assay; format: functional; procedure, shortened: as §2
Xanthomonas campestris = test: Antibacterial activity against Xanthomonas campestris after 48 hrs by CLSI protocol based broth microdilution assay; format: functional; procedure, shortened: as §2
[2] = tested on: Actinobacillus pleuropneumoniae; test: Antibacterial activity against Actinobacillus pleuropneumoniae after 48 hrs by CLSI protocol based broth microdilution assay; format: functional; procedure, shortened: as §2
Aspergillus niger = test: Antifungal activity against Aspergillus niger after 48 hrs by CLSI protocol based broth microdilution assay; format: functional; procedure, shortened: as §1
Mucorales = test: Antifungal activity against Mucorales after 48 hrs by CLSI protocol based broth microdilution assay; format: functional; procedure, shortened: as §1
Escherichia coli = test: Antibacterial activity against Escherichia coli after 48 hrs by CLSI protocol based broth microdilution assay; format: functional; procedure, shortened: as §2
Fusarium solani = test: Antifungal activity against Fusarium solani after 48 hrs by CLSI protocol based broth microdilution assay; format: functional; procedure, shortened: as §1
Bacillus subtilis = test: Antibacterial activity against Bacillus subtilis after 48 hrs by CLSI protocol based broth microdilution assay; format: functional; procedure, shortened: as §2
Candida albicans = test: Antifungal activity against Candida albicans after 48 hrs by CLSI protocol based broth microdilution assay; format: functional
[3] = tested on: hmqA (Burkholderia ambifaria); test: Inhibition of beta-galactosidase hmqA mutant (Burkholderia ambifaria) by lacZ reporter gene assay

SMILES	MIC (Cryptococcus neoformans) [µM]	MIC (Fusarium oxysporum) [µM]	MIC (Pseudomonas fluorescens) [µM]	MIC (Streptococcus agalactiae) [µM]	MIC [1] [µM]	MIC (Pseudomonas aeruginosa) [µM]	MIC (Staphylococcus aureus) [µM]	MIC (Xanthomonas campestris) [µM]	MIC [2] [µM]	MIC (Aspergillus niger) [µM]	MIC (Mucorales) [µM]	MIC (Escherichia coli) [µM]	MIC (Fusarium solani) [µM]	MIC (Bacillus subtilis) [µM]	MIC (Candida albicans) [µM]	Activity [3]
CCCC/C=C/Cc1c(C)c(=O)c2ccccc2n1O	50 (≈ 13.6 µg/mL)	> 100	50 (≈ 13.6 µg/mL)	1.56 (≈ 0.423 µg/mL)	1.56 (≈ 0.423 µg/mL)	50 (≈ 13.6 µg/mL)	1.56 (≈ 0.423 µg/mL)	6.25 (≈ 1.7 µg/mL)	1.56 (≈ 0.423 µg/mL)	> 100	> 100	25 (≈ 6.78 µg/mL)	> 100	1.56 (≈ 0.423 µg/mL)	> 100	
CCCCCC/C=C/Cc1[nH]c2ccccc2c(=O)c1C	1.56 (≈ 0.442 µg/mL)	12.5 (≈ 3.54 µg/mL)	50 (≈ 14.2 µg/mL)	1.56 (≈ 0.442 µg/mL)	12.5 (≈ 3.54 µg/mL)	> 100	1.56 (≈ 0.442 µg/mL)	100 (≈ 28.3 µg/mL)	1.56 (≈ 0.442 µg/mL)	> 100	12.5 (≈ 3.54 µg/mL)	100 (≈ 28.3 µg/mL)	6.25 (≈ 1.77 µg/mL)	1.56 (≈ 0.442 µg/mL)	> 100	
CCCC/C=C/Cc1[nH]c2ccccc2c(=O)c1C	3.13 (≈ 0.799 µg/mL)	12.5 (≈ 3.19 µg/mL)	25 (≈ 6.38 µg/mL)	1.56 (≈ 0.398 µg/mL)	12.5 (≈ 3.19 µg/mL)	> 100	1.56 (≈ 0.398 µg/mL)	100 (≈ 25.5 µg/mL)	3.13 (≈ 0.799 µg/mL)	> 100	6.25 (≈ 1.6 µg/mL)	100 (≈ 25.5 µg/mL)	> 100	1.56 (≈ 0.398 µg/mL)	> 100	Active
CCCCCC/C=C/Cc1c(C)c(=O)c2ccccc2n1O	6.25 (≈ 1.87 µg/mL)	> 100	25 (≈ 7.49 µg/mL)	1.56 (≈ 0.467 µg/mL)	1.56 (≈ 0.467 µg/mL)	12.5 (≈ 3.74 µg/mL)	1.56 (≈ 0.467 µg/mL)	12.5 (≈ 3.74 µg/mL)	1.56 (≈ 0.467 µg/mL)	> 100	> 100	6.25 (≈ 1.87 µg/mL)	> 100	3.13 (≈ 0.937 µg/mL)	> 100	

Further compounds by falling MIC (Cryptococcus neoformans), results first:

MIC (Cryptococcus neoformans) [µM]	MIC (Fusarium oxysporum) [µM]	MIC (Pseudomonas fluorescens) [µM]	MIC (Streptococcus agalactiae) [µM]	MIC [1] [µM]	MIC (Pseudomonas aeruginosa) [µM]	MIC (Staphylococcus aureus) [µM]	MIC (Xanthomonas campestris) [µM]	MIC [2] [µM]	MIC (Aspergillus niger) [µM]	MIC (Mucorales) [µM]	MIC (Escherichia coli) [µM]	MIC (Fusarium solani) [µM]	MIC (Bacillus subtilis) [µM]	MIC (Candida albicans) [µM]	Activity [3]	SMILES
12.5 (≈ 3.57 µg/mL)	> 100	25 (≈ 7.13 µg/mL)	1.56 (≈ 0.445 µg/mL)	1.56 (≈ 0.445 µg/mL)	25 (≈ 7.13 µg/mL)	1.56 (≈ 0.445 µg/mL)	3.13 (≈ 0.893 µg/mL)	1.56 (≈ 0.445 µg/mL)	> 100	> 100	6.25 (≈ 1.78 µg/mL)	> 100	1.56 (≈ 0.445 µg/mL)	> 100		CCCCC/C=C/Cc1c(C)c(=O)c2ccccc2n1O
1.56 (≈ 0.42 µg/mL)	> 100	25 (≈ 6.73 µg/mL)	1.56 (≈ 0.42 µg/mL)	12.5 (≈ 3.37 µg/mL)	50 (≈ 13.5 µg/mL)	1.56 (≈ 0.42 µg/mL)	100 (≈ 26.9 µg/mL)	1.56 (≈ 0.42 µg/mL)	> 100	12.5 (≈ 3.37 µg/mL)	100 (≈ 26.9 µg/mL)	> 100	1.56 (≈ 0.42 µg/mL)	> 100	Active	CCCCC/C=C/Cc1[nH]c2ccccc2c(=O)c1C
